# Bioassay records from PubChem BioAssay.
# Sampled rows, rich in hits. Any-hit rate of the full collection: about 3.2%.
# JMJD2C inh: inhibitors of human GASC-1 (JMJD2C) demethylase; Q9H3R0; GST-JMJD2C(1-420) H3K9me3 demethylation, DELFIA europium; inhibition, % at 2.35 µM; actives 0.069% (n = 330,000); AID 2099;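 active means more than half of a compound's replicate wells show inhibition beyond 50%, single wells judged on their own value; inconclusive means some, but no more than half, of replicates pass 50% inhibition; inactive means no replicate passes 50% inhibition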;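 further: signal counts dimethyl H3K9 product captured on neutravidin plate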
# Target sequence (Q9H3R0 1-420 limits assumed): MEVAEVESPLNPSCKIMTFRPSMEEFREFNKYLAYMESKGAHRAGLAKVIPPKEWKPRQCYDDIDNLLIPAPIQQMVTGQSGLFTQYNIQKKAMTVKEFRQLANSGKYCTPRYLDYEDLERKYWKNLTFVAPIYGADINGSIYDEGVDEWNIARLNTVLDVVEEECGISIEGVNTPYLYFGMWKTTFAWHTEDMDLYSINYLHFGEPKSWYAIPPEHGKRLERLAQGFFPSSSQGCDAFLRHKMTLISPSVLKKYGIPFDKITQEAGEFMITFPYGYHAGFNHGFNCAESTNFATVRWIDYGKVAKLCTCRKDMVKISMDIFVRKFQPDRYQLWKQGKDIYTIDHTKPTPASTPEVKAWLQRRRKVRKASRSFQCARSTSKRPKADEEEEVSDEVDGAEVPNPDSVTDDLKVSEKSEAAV
# NR2E3 ag-1: NR2E3 (human) agonism; Q9Y5X4; GST-NR2E3/biotin-RetCOR TR-FRET, 1536-well; inhibition of corepressor binding, % at 4.78 µM; actives 0.12% (n = 320,000); AID 2300;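 active means percent inhibition above the cutoff of mean plus 3 SD of all tested compounds, set per screening campaign, cut at about 20% in these data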
#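 system = GST-tagged NR2E3 plus biotinylated RetCOR corepressor | input = 1.35 nM GST-NR2E3 | also added = 7 nM biotin-RetCOR | schedule = 5 h incubation at 4 °C | measured by = TR-FRET with europium anti-GST and streptavidin-D2, 340 nm excitation | read-out = percent loss of FRET ratio relative to control wells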
# DAX1 inh-1: NR0B1 (DAX1) inhibition; P51843; HEK293 Gal4-DAX1 luciferase reporter, luminescence; inhibition, % at 6.75 µM; actives 0.99% (n = 340,000);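 active means inhibition above the mean over all tested compounds plus 3 SD, cut at about 4.2% in these data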;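 further: inhibition shows as a rise in luminescence from relieved DAX1 repression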
# SMARCA2 activ: increases SMARCA2 function in MMTV reporter cells | MG213 cells, MMTV-luciferase reporter, dexamethasone, overnight | activation, % at 9.1 µM | actives 1% (n = 370,000); in the data active means activation above about 7.8%
# NR2E3 ag-2: agonists of human NR2E3 nuclear receptor; CHO-S Gal4-NCOR/VP16-NR2E3 two-hybrid, luciferase; actives 0.35% (n = 360,000); inhibition of corepressor binding, % at 3.98 µM; AID 602229;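 active means inhibition above the mean of all tested compounds plus 3 SD, cut at about 70% in these data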;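 further: higher means lower luciferase signal from less NR2E3 corepressor binding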
# DAX1 inh-2: blocks DAX1 repression of SF-1 activated StAR promoter; HEK293T StAR-luciferase reporter, SF-1/DAX-1 repression relief; inhibition, % at 6.8 µM; actives 1.1% (n = 370,000); AID 652010;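 active means inhibition above the mean over all tested compounds plus 3 SD, cut at about 3.6% in these data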;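 further: higher inhibition means more luminescence from relief of DAX-1 repression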
# NR2E3 ag confirm: NR2E3 agonism confirmed in two-hybrid assay. CHO-S mammalian two-hybrid NR2E3-NCOR, luciferase luminescence. shares compounds with NR2E3 ag-2. AID 624378. inhibition, % at 3.98 µM. actives 51% (n = 2,300);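 active means average inhibition above a cutoff equal to the mean inhibition of all tested compounds plus one SD, cut at about 70% in these data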
# GAL4-VP16 luc: reduces GAL4-VP16 reporter signal in NR2E3 counterscreen | shares compounds with NR2E3 ag-2 | CHO-S GAL4-VP16 luciferase reporter, luminescence | actives 29% (n = 2,300) | inhibition, % at 3.98 µM | AID 624379;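 active means mean inhibition above a cutoff equal to the average over all tested compounds plus one standard deviation, cut at about 70% in these data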;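 further: luciferase from a UAS reporter driven by GAL4-VP16 transactivation; higher means less reporter light so more repression of VP16 activity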
# A number is an active result; . = inactive; ? = inconclusive; / = not tested or not shown.
SMILES,JMJD2C inh,NR2E3 ag-1,DAX1 inh-1,SMARCA2 activ,NR2E3 ag-2,DAX1 inh-2,NR2E3 ag confirm,GAL4-VP16 luc
CC(O)CC(C(=O)NNc1ccccc1)C(=O)NNc1ccccc1 (stereo not given),.,.,.,.,.,.,.,.
CC(Sc1nc(N)cc(=O)[nH]1)C(=O)Nc1sc2c(c1C#N)CCCC2 (stereo not given),.,.,.,.,.,.,.,.
O=C(CSc1ccc(-c2nc3ccccc3[nH]2)cn1)Nc1ccc(S(=O)(=O)N2CCCC2)cc1,.,.,.,.,.,.,/,/
C=CCC1(CC=C)CCCN1C(=O)c1cc(COc2ccc(C)nc2)on1,.,.,.,.,98.9,.,97.1,79.7
COc1cccc(NC(=O)CN(C)C(=O)C2=COCCO2)c1,/,/,.,.,.,.,/,/
Cc1ccc2nc(-c3ccccn3)c(NC3CCCC3)n2c1,.,.,.,.,.,.,.,.
CN(Cc1nccs1)C(=O)c1cc(COc2cccc3cnccc23)on1,.,.,.,.,94,.,81,76
CC(=O)c1cccc(NS(=O)(=O)c2ccc(-c3cnc(C4CC4)o3)cc2)c1,.,.,.,.,101,.,95,82
C=CCn1c(SCC(=O)c2ccc(F)cc2)nnc1-c1ccc(F)cc1,/,/,/,.,/,.,/,/
CCOC(=O)Cc1cc(=O)n2[nH]c(-c3ccccc3)cc2n1,.,.,.,/,.,/,/,/
N#Cc1c(NC(=O)CSc2nc(N)cc(=O)[nH]2)sc2c1CCCCCC2,.,.,.,.,.,.,.,.
C=CCNC(=O)NCC1CCN(Cc2ccc(OC)cc2)CC1,/,/,/,.,/,.,/,/
CC(C(=O)N1CCN(c2ccc(Cl)cc2)CC1)c1ncc(C(F)(F)F)cc1Cl (stereo not given),.,.,.,.,81,.,76,.
FC(F)(F)c1cccc(N2CCN(C3=Nc4ccccc4Sc4ccccc43)CC2)c1,/,/,/,.,/,.,/,/
Nc1ccccc1N=Nc1ccccc1N,.,.,.,.,.,.,/,/
CCCC(CC)Sc1nc2c([nH]1)c(=S)n(C)c(=O)n2C (stereo not given),/,/,.,.,78,.,.,.
Cc1ccc(-c2csc(Cc3nc(-c4cc5ccccc5oc4=O)cs3)n2)cc1,.,.,.,.,.,.,/,/
CCOC(=O)N1CCN(C(=O)c2cc3c(s2)-c2ccccc2OC3)CC1,.,.,.,.,.,.,/,/
Cc1ccc(Cl)c(N/C=C/C(=O)c2ccccc2)c1,.,.,.,.,.,.,/,/
O=C(Nc1cccc(F)c1)c1ccccc1,.,.,.,.,.,.,/,/
O=C(NC(=S)Nc1ccccc1Br)c1cccnc1,.,.,.,.,.,.,/,/
Cc1ccc(NC(=O)C(=O)Nc2ccc(C)cn2)nc1,.,.,.,.,.,.,/,/
CCN(C[C@H]1N[C@@](C)(C(=O)OC)[C@H]2C(=O)N(C)C(=O)[C@@H]12)C(=O)c1ccccc1,/,/,.,.,.,.,/,/
Cc1cc(N/N=C/c2cccc(Cl)c2)nc(-n2nc(C)cc2C)n1,.,.,.,.,.,.,/,/
O=C(C1CC(=O)N(C2CCCC2)C1)N1CCN(c2cccc(Cl)c2)CC1 (stereo not given),.,.,.,.,.,.,/,/
Cc1ccc(CCNc2ncnc(Cl)c2N)cc1,/,/,.,.,78,.,92,74
CCOc1ccc(C(=O)NCC(=O)Nc2cc(C)ccn2)cc1OCC,.,.,.,.,.,.,/,/
Cc1cnc(C(=O)Nc2cccc3cccnc23)cn1,.,/,.,.,77,.,.,.
